Screening data as filed in PubChem.
Sampled rows, rich in hits. Any-hit rate of the full collection: about 2%.
Statin myotox sup: suppressors of simvastatin-induced myotoxicity in C2C12 myotubes | ATP luminescence, 48 h; scaled: DMSO 0, geranylgeraniol control 100 | rescue of ATP level, % at 7.49 µM | hit rate 0.78% among 330,000;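 active means mean ATP rescue above about 67%, or every replicate alone reaching that limit, limit read from the data, passing the limit was not always enough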;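 further: myotubes were challenged with 10 µM simvastatin during compound exposure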
CAL PDZ FP-1: inhibitors of human CAL PDZ peptide binding. purified CAL PDZ, TMR-peptide fluorescence polarization, 1 h. inhibition, % at 20 µM. hit rate 0.02% among 330,000. AID 504414;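 active means highest replicate inhibition of at least 40%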;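 further: plate controls were DMSO neutral control wells for no effect and unlabeled competitor peptide control wells for full effect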
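Test system: tagged CAL PDZ domain / Buffer or medium: sodium phosphate/NaCl buffer pH 7.4 with TCEP, IgG, Thesit / Reagent: TMR-labelled reporter peptide T*-PRC34 bound in PDZ groove / Compound dosing: single point, 20 µM / Schedule: 1 h incubation at room temperature before polarization reading / Technique: fluorescence polarization (mP) / Benchmarks: unlabelled peptide, DMSO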
S100A4 inh HTS: inhibitors of human S100A4 binding to myosin IIA peptide; inhibition, % at 10.7 µM; hit rate 0.14% among 360,000; S100A4/TAMRA-MyoIIA peptide fluorescence polarization; P26447; AID 652163;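 active means mean inhibition of at least 70% across replicates, with every replicate also reaching that level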
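Test system: S100A4 monomer protein. Medium: HEPES buffer with Ca2+, pH 7.2. Reagent: fluorescent myosin IIA peptide, 5 nM. Compound dosing: single-point compound testing. Timing: 5 min between mix addition and reading. Benchmarks: DMSO neutral and TFP positive wells.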
dFosB act: enhances mouse delta FosB homodimer DNA binding. purified delta FosB, TAMRA-CDK5 oligo fluorescence polarization; percent of positive-control signal above neutral wells. activation, % at 25 µM. hit rate 0.99% among 340,000. AID 493131;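 active means mean activation above about 17%, with every replicate also reaching it, limit read from the data, passing the limit was not always enough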
CAL PDZ FP-2: CAL PDZ (human) peptide binding inhibition; hit rate 0.92% among 300,000; inhibition, % at 24.9 µM; purified CAL PDZ, TMR-peptide fluorescence polarization, 1 h; AID 602252; Q9HD26;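 active means mean inhibition of at least 30% with at least half of replicates also reaching 30%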;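 further: 0% = DMSO neutral control and 100% = excess unlabeled competitor peptide PRC23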
CDK5 p35 inh: CDK5/p35 (human) kinase inhibition; Recombinant CDK5/p35, ADP-Glo luminescence, 60 min; inhibition, % at 10 µM; hit rate 0.01% among 330,000;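 active means highest replicate inhibition of at least 50% and at least 75% of replicates reaching 50%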;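 further: plate controls were DMSO neutral control for no effect and GW8510 at 10 µM for full effect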
Target sequence (Q00535 whole entry, looked up): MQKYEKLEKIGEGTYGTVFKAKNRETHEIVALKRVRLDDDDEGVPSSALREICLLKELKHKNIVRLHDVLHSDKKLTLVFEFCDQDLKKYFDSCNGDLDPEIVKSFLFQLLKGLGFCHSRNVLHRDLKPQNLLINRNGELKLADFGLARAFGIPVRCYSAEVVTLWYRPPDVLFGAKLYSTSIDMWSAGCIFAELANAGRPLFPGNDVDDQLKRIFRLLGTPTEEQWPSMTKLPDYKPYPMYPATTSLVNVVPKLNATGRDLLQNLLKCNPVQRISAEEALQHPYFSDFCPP
Target sequence (Q15078 whole entry, looked up): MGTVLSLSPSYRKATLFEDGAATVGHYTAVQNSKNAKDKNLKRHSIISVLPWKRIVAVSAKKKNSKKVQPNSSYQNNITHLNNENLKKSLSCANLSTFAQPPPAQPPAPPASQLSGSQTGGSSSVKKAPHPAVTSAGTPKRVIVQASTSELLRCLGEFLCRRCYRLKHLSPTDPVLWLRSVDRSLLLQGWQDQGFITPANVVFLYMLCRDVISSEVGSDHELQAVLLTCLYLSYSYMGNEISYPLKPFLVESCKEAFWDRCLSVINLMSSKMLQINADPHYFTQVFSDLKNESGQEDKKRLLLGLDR
* marks the source's active call; other numbers are inactive results.

`c1ccc(Cn2c(NCc3ccncc3)nc3ccccc32)cc1` gave CAL PDZ FP-1 0, S100A4 inh HTS 0, dFosB act -4, CAL PDZ FP-2 -4 and CDK5 p35 inh -1.
Screening CO[C@H]1CN(C)C(=O)c2ccc(NC(=O)C3CC3)cc2OC[C@@H](C)N(CC2CC2)C[C@@H]1C returned Statin myotox sup -35 and S100A4 inh HTS 5.
Screening CC(=O)c1ccc(NC(=O)COC(=O)c2ccccc2Sc2ccccc2C#N)cc1 returned Statin myotox sup -1, CAL PDZ FP-1 -3, S100A4 inh HTS -4, dFosB act 40*, CAL PDZ FP-2 2 and CDK5 p35 inh 0.
CC(=O)c1cccc(OCC(=O)N2CCCc3ccccc32)c1 was read as Statin myotox sup 12, CAL PDZ FP-1 -1, S100A4 inh HTS -3, dFosB act -7 and CDK5 p35 inh 0.
O=C(Nc1cccc(C(=O)N2CCCC2)c1)C1CCCC1 was read as Statin myotox sup 6, CAL PDZ FP-1 -1, S100A4 inh HTS 2, dFosB act 3, CAL PDZ FP-2 -7 and CDK5 p35 inh 0.
For NC(=O)c1cc(S(=O)(=O)N2CCCC2)ccc1OCCOc1ccccc1F the results were CAL PDZ FP-1 0, S100A4 inh HTS -5, dFosB act 0, CAL PDZ FP-2 44* and CDK5 p35 inh 0.
Cc1cc(C)n2nc(SCCCC(=O)c3ccccc3)nc2n1 was read as CAL PDZ FP-1 -1, S100A4 inh HTS -6, dFosB act 0, CAL PDZ FP-2 1 and CDK5 p35 inh -1.
For O=C(CN1C(=O)NC2NC(=O)NC21)NC1CCCCC1 (stereo not given) the results were Statin myotox sup 40, CAL PDZ FP-1 -5, S100A4 inh HTS -1, dFosB act 1, CAL PDZ FP-2 39* and CDK5 p35 inh 0.
O=C(Nc1ccc(F)cc1)c1cc(Cl)sc1Cl was read as CAL PDZ FP-1 27, S100A4 inh HTS -2, dFosB act 2, CAL PDZ FP-2 87* and CDK5 p35 inh 0.
CC(=O)CSc1nc(C(F)(F)F)cc(=O)n1-c1ccccc1 was read as Statin myotox sup 151*, CAL PDZ FP-1 0, dFosB act 3, CAL PDZ FP-2 -2 and CDK5 p35 inh 2.
CCCC(=O)Nc1ccc2c(c1)OC[C@@H](C)N(Cc1ccncc1)C[C@@H](C)[C@H](OC)CN(C)C2=O was read as Statin myotox sup 2 and S100A4 inh HTS 3.
For CN(c1ccccc1)S(=O)(=O)c1cccc(C(=O)N2CCCCCC2)c1 the results were Statin myotox sup 3, CAL PDZ FP-1 -1, S100A4 inh HTS -2, dFosB act -4, CAL PDZ FP-2 39* and CDK5 p35 inh 0.
COc1ccc(NC(=O)CN2c3cccc4cccc(c34)S2(=O)=O)cc1 was read as Statin myotox sup 99*, CAL PDZ FP-1 -1, dFosB act -5, CAL PDZ FP-2 -3 and CDK5 p35 inh 1.
CCCCc1ccc(S(=O)(=O)NCCc2ccncc2)cc1 was read as Statin myotox sup 126*, CAL PDZ FP-1 -2, dFosB act -1, CAL PDZ FP-2 -1 and CDK5 p35 inh 0.
`COc1ccccc1CNC(=O)COC(=O)c1ccc(S(=O)(=O)N2CCCCC2)cc1` gave Statin myotox sup -3, CAL PDZ FP-1 -1, S100A4 inh HTS 2, dFosB act 12, CAL PDZ FP-2 -2 and CDK5 p35 inh 0.
For CCOC(=O)c1oc2cccc(OC(C)=O)c2c1C the results were Statin myotox sup 147*, CAL PDZ FP-1 -1, dFosB act -4 and CDK5 p35 inh 0.
COc1ccc(C2(CNC(=O)CCC(=O)O)CCCC2)cc1 was read as Statin myotox sup 86*, CAL PDZ FP-1 -1, dFosB act -1, CAL PDZ FP-2 -2 and CDK5 p35 inh 0.
CCn1cc(CN2CCCC(C(=O)Nc3cccc(-c4cc5ccccc5[nH]4)c3)C2)cn1 (stereo not given) was read as Statin myotox sup -24, CAL PDZ FP-1 2, S100A4 inh HTS 2, dFosB act 1, CAL PDZ FP-2 51* and CDK5 p35 inh 1.
`CN(C)CCN(C(=O)c1cccc(N2C(=O)CCC2=O)c1)c1nc2ccc(Br)cc2s1` gave Statin myotox sup -10, CAL PDZ FP-1 -2, S100A4 inh HTS -4, dFosB act -15, CAL PDZ FP-2 5 and CDK5 p35 inh 1.
Screening C[C@H](CO)N1C[C@H](C)[C@@H](CN(C)Cc2ccc(C(F)(F)F)cc2)Oc2ccc(NS(=O)(=O)c3ccc(Cl)cc3)cc2CC1=O returned Statin myotox sup 112* and S100A4 inh HTS -13.
C[C@H]1CN([C@@H](C)CO)C(=O)Cc2cc(NS(=O)(=O)c3ccc(F)cc3)ccc2O[C@@H]1CN(C)Cc1ccc(Cl)c(Cl)c1 was read as Statin myotox sup 69*.
For CN(C)CCCCOc1ccc(Br)cc1Cl the results were CAL PDZ FP-1 -3, S100A4 inh HTS -3, dFosB act -6, CAL PDZ FP-2 83* and CDK5 p35 inh 2.
`Brc1ccc(CN2C3=NCCCN3c3ccccc32)cc1` gave CAL PDZ FP-1 -3, S100A4 inh HTS -1, dFosB act 0, CAL PDZ FP-2 0 and CDK5 p35 inh -1.
Screening CC(=O)N/C(=C\c1ccc(Br)s1)C(=O)O returned CAL PDZ FP-1 -2, dFosB act 0, CAL PDZ FP-2 -1 and CDK5 p35 inh 2.
Screening Cc1nnc(SCC(=O)N(C2CCCCC2)C2CCS(=O)(=O)C2)n1C (stereo not given) returned Statin myotox sup 2, CAL PDZ FP-1 -2, S100A4 inh HTS -6, dFosB act 3, CAL PDZ FP-2 1 and CDK5 p35 inh 0.
CCCN1CCN(C(=O)Nc2ccc(C(=O)OCC)cc2)CC1 was read as Statin myotox sup 109*, CAL PDZ FP-1 -1, dFosB act -1, CAL PDZ FP-2 -1 and CDK5 p35 inh 0.
`CC1(C)Cc2ccccc2C(=C(C#N)C#N)N1` gave Statin myotox sup 4, CAL PDZ FP-1 -2, dFosB act 4, CAL PDZ FP-2 -2 and CDK5 p35 inh 0.
COc1ccc(NC(=O)N(C)C[C@H]2Oc3c(NS(=O)(=O)c4cccs4)cccc3C(=O)N([C@@H](C)CO)C[C@H]2C)cc1 was read as Statin myotox sup 88* and S100A4 inh HTS -6.
